Measured values pooled from the literature.
CYP2C9: Cytochrome P450 2C9 (CYP2C9, Homo sapiens, UniProt P11712)
CYP2C8: Cytochrome P450 2C8 (CYP2C8, Homo sapiens, UniProt P10632)
ENAH: Protein enabled homolog (ENAH, UniProt Q8N8S7)
DPP4: Dipeptidyl peptidase 4 (DPP4, Homo sapiens, UniProt P27487)

Structure (SMILES)	target	assay	system	setting	measurement	value
C=C(F)C(=O)N1CCN(c2nc(OC[C@@H]3CCCN3C)nc3c2CCN(c2cccc4cccc(Cl)c24)C3)C[C@@H]1CC#N	CYP2C9	enzyme activity, inhibitor	human, liver microsomes	–	Ki	3.2 µM
COc1cc(O)c2c(c1)C(=O)c1cc(C)cc(O)c1C2=O	CYP2C9	enzyme activity, inhibitor	human, liver microsomes	pH 7.4	Ki	3.69 µM
CO[C@]1(C(=O)N[C@@H](C)c2ccc(-n3cc(F)cn3)nc2)CC[C@H](c2nc(C)cc(Nc3cc(C)[nH]n3)n2)CC1	CYP2C8	enzyme activity, inhibitor	human, liver microsomes	–	Ki	9.6 µM
Cn1cncc1[C@@](N)(c1ccc(Cl)cc1)c1ccc2c(c1)c(-c1cccc(Cl)c1)cc(=O)n2C	CYP2C9	enzyme activity, inhibitor	human, liver microsomes	–	Ki	0.35 µM
CSCC[C@H](NC(=O)[C@H](CCC(=O)O)NC(=O)[C@H](CS)NC(=O)[C@H](CO)NC(=O)[C@H](CC(C)C)NC(=O)[C@H](CCC(=O)O)NC(=O)[C@@H](N)CCC(=O)O)C(=O)N[C@@H](CCC(=O)O)C(=O)NCC(=O)N[C@@H](CC(N)=O)C(=O)N[C@@H](CC(C)C)C(=O)N[C@@H](CCC(=O)O)C(=O)N[C@@H](Cc1c[nH]cn1)C(=O)N[C@@H](CC(C)C)C(=O)N1CCC[C@H]1C(=O)N1CCC[C@H]1C(=O)N1CCC[C@H]1C(=O)N1CCC[C@H]1C(=O)N[C@@H](CCSC)C(=O)N[C@@H](CCC(=O)O)C(=O)N[C@H](C(=O)N[C@@H](CC(C)C)C(=O)N[C@@H](CCSC)C(=O)N[C@@H](CC(=O)O)C(=O)N[C@@H](CCCCN)C(=O)N[C@@H](CO)C(=O)N[C@@H](Cc1ccccc1)C(=O)N[C@@H](C)C(=O)N[C@@H](CO)C(=O)N[C@@H](CC(C)C)C(=O)N[C@@H](CCC(=O)O)C(=O)N[C@@H](CO)C(=O)N1CCC[C@H]1C(=O)N[C@@H](CCC(=O)O)C(=O)N[C@@H](CO)C(=O)O)C(C)C	ENAH	binding, fluorescence	–	–	Kd	3.1 µM
Cn1nc2c(=O)n(C3CC3)ccc2c1[C@](O)(c1cnc(C(F)(F)F)c(Cl)c1)C(F)(F)F	CYP2C8	enzyme activity, inhibitor	human, liver microsomes	pH 7.4	IC50	> 20 µM
Cn1c(=O)cc(N2CCC(N)CC2)n(Cc2nc3ccc(Br)cc3c(=O)n2-c2ccc(Br)cc2)c1=O	DPP4	enzyme activity, inhibitor	–	–	IC50	11.2 µM
CC[C@@](N)(c1cnc(C(F)(F)F)c(Cl)c1)c1c2ncn(C3CC3)c(=O)c2nn1C	CYP2C9	enzyme activity, inhibitor	human, liver microsomes	pH 7.4	IC50	> 20 µM
CC[C@H](C)[C@H](NC(=O)[C@H](Cc1c[nH]cn1)NC(=O)[C@@H](N)CCC(=O)O)C(=O)N1CCC[C@H]1C(=O)N1CCC[C@H]1C(=O)N1CCC[C@H]1C(=O)N1CCC[C@H]1C(=O)N[C@@H](CCCNC(=N)N)C(=O)N1CCC[C@H]1C(=O)N1CCC[C@H]1C(=O)N[C@@H](CCCCN)C(=O)N[C@@H](CCCNC(=N)N)C(=O)O	ENAH	binding, FP	–	–	Kd	13 µM
Cn1c(=O)cc(N2CCC(N)CC2)n(Cc2nc3ccc(Br)cc3c(=O)n2-c2cccc(F)c2)c1=O	DPP4	enzyme activity, inhibitor	–	–	IC50	22.1 µM
Cn1nc2c(=O)n(C3CC3)cnc2c1[C@](O)(c1cnc(C(F)(F)F)c(Cl)c1)C(F)(F)F	CYP2C8	enzyme activity, inhibitor	human, liver microsomes	pH 7.4	IC50	> 20 µM
CN(C)c1ncnc2c1ncn2[C@@H]1O[C@H](CCl)[C@@H](NC(=O)[C@H](CSC(c2ccccc2)c2ccccc2)NC(=O)OC(C)(C)C)[C@H]1O	Aminopeptidase N (ANPEP, Homo sapiens, UniProt P15144)	enzyme activity, inhibitor, fluorescence	–	–	IC50	> 100 µM
Cn1c(=O)cc(N2CCC(N)CC2)n(Cc2nc3ccccc3c(=O)n2-c2ccc(F)c(Cl)c2)c1=O	DPP4	enzyme activity, inhibitor	–	–	IC50	35.7 µM
